“Also recorded” adds a separate entry of the source. Where a SMILES comes first, the peptide text is derived from it. Where no end group is shown, it is not given here. The star is where a group is joined. X1 = O=C(O)CN1CCN(CC(=O)O)CCN(CC(O)Cn2cc(CCCC(=O)*)nn2)CCN(CC(=O)O)CC1; PEG2 = NCCOCCOCCC(=O)O
What was measured:
[1] = T1 relaxivity at 7T in PBS; type: physicochemical; settings: phantom, 3.12 - 50 μM
Method in brief: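 Multi-compartment phantom of the test compound in PBS at 50, 25, 12.5, 6.25 and 3.12 μM, imaged on a horizontal 7T scanner. T1 maps came from an accelerated multi-slice method combining a saturation-recovery Look-Locker sequence with spiral k-space sampling. r1 was taken from the slope of 1/T1 plotted against concentration.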

[2] = Gd biodistribution / tissue retention; settings: 1 week after injection, ICP-OES
[3] = tested on: LNCaP prostate tumor xenografts (EDB-FN); assay: Contrast enhanced T1-weighted MRI, LNCaP tumor xenografts; type: in vivo, mouse (male athymic nude); settings: for signal/contrast enhancement: T1-weighted MRI, up to 30 min post-injection; for contrast-to-noise ratio (CNR), range: first 30 min post-injection, i.v., 7T
[4] = r1 relaxivity in PC3 tumor lysates; type: physicochemical; settings: T1 mapping phantom
[5] = In vivo transmetallation and urinary excretion
[6] = In vitro chelate stability / transmetallation in PBS with Cu2+, Ca2+, Zn2+; type: physicochemical
[7] = target: EDB protein (Homo sapiens, UniProt P02751); assay: SPR binding to immobilized EDB protein; settings: second (blue) trend line
[8] = tested on: PC3 and LNCaP tumors; settings: after T1 mapping, about 30 min post-injection; n = 4
[9] = tested on: LNCaP tumors; assay: Quantitative T1 mapping, LNCaP tumors; type: in vivo, mouse (male athymic nude); settings: 30 min after injection
[10] = tested on: PC3 prostate tumor xenografts (EDB-FN); assay: Contrast enhanced T1-weighted MRI, PC3 tumor xenografts; type: in vivo, mouse (male athymic nude); settings: for tumor differentiation: CNR/enhancement in PC3 vs LNCaP tumors: PC3 compared with LNCaP tumors, during 30 min after injection; for signal/contrast enhancement: T1-weighted MRI, up to 30 min post-injection; for contrast-to-noise ratio (CNR), range: first 30 min post-injection, i.v. (ZD2-Gd(HP-DO3A) 0.1 mmol/kg), ZD2-Gd(HP-DO3A) vs ProHance P < 0.05 at all time points
[11] = tested on: other organs and normal tissues; assay: Contrast enhanced T1-weighted MRI, other organs and normal tissues; type: in vivo, mouse (male athymic nude); settings: i.v.
[12] = tested on: PC3 tumors; assay: Quantitative T1 mapping, PC3 tumors; type: in vivo, mouse (male athymic nude); settings: 30 min after injection
[13] = tested on: EDB-FN in PC3 tumor sections; assay: Confocal fluorescence of PC3 tumor sections; design: species or system mouse; settings: confocal microscopy
[14] = tested on: non-cancerous tissue; settings: cited from earlier work
[15] = tested on: low-grade tumor; settings: cited from earlier work
[16] = tested on: high-grade human prostate tumor; settings: cited from earlier work

Sequence of EDB protein (P02751 1271-1359 limits assumed): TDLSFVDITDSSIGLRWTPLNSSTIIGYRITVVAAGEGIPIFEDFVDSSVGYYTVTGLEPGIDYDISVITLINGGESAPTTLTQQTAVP

CC(C)[C@H](NC(=O)[C@@H](NC(=O)CCOCCOCCNC(=O)CCCc1cn(CC(O)CN2CCN(CC(=O)O)CCN(CC(=O)O)CCN(CC(=O)O)CC2)nn1)[C@@H](C)O)C(=O)N[C@@H](CCCNC(=N)N)C(=O)N[C@H](C(=O)N[C@@H](CO)C(=O)N[C@@H](C)C(=O)N[C@@H](CC(=O)O)C(=O)O)[C@@H](C)O (some centres unmarked) [ZD2-Gd(HP-DO3A)] ({X1-PEG2}-TVRTSAD-OH; C-terminus assumed)
T1 relaxivity (r1) [1]: 3.7 mM⁻¹ s⁻¹ | tissue retention / accumulation ([2]; 0.1 mmol-Gd/kg tail vein, ZD2-Gd(HP-DO3A) n = 4, ProHance n = 3): minimal tissue accumulation; also recorded: same low tissue retention as ProHance; also recorded: No significant difference was seen between the two groups; also recorded: minimal body accumulation | Gd3+ concentration in most organs, including brain, heart, skin [2]: below the detection limit of ICP-OES in most of the organs | signal/contrast enhancement ([3]; LNCaP tumors): significantly lower signal enhancement; also recorded: not evident in slow growing LNCaP tumors; also recorded: low enhancement | CNR increase ([3]; LNCaP tumors, first 30 min after 0.1 mmol/kg i.v., n=5): 10~60% | contrast-to-noise ratio (CNR), range ([3]; LNCaP tumors, n=5): 6~9 | CNR in LNCaP relative to PC3 tumors ([3]; LNCaP vs PC3, P < 0.01 for 10 and 20 min, P < 0.001 for 30 min post-injection): more than two times lower | r1 relaxivity [4]: 4.12 mM⁻¹ s⁻¹ | chelation stability in vivo ([5]; summary statement, Fig. 7): same high in vitro and in vivo chelation stability | renal clearance ([5]; urine, 24 hours post-injection): rapid clearance through renal filtration | injected dose excreted in urine ([5]; within 24 hours post-injection, 0.1 mmol-Gd/kg tail vein, ICP-OES): over 95% | relative Gd3+ content ([6]; 200-min incubation in PBS with and without Cu2+, Ca2+ or Zn2+): No decrease in Gd^3+ content was observed | transmetallation / chelate stability ([6]; 24 hours incubation with Cu2+, Ca2+ and Zn2+ in PBS, pH = 7.4): high chelate stability, comparable to its clinical analog ProHance, with no evident transmetallation | chelation stability in vitro ([6]; summary statement, Fig. 2): high chelate stability against transmetallation; also recorded: same high in vitro and in vivo chelation stability | weak binding site in SPR Scatchard plot [7]: weak binding site | Gd3+ concentration in tumors (ICP-OES) [8]: significantly higher concentration in the PC3 tumors than in the LNCaP tumors and that of ProHance in both the tumors | tumor T1, post-contrast [9]: 2.54 ± 0.13 s | tumor differentiation: CNR/enhancement in PC3 vs LNCaP tumors [10]: over two times higher | CNR increase at 10 min ([10]; PC3 tumors, 10 min post-injection, 0.1 mmol/kg i.v., n=5): over two-fold increase | contrast-to-noise ratio (CNR), peak ([10]; PC3 tumors, 30 min post-injection, 0.1 mmol/kg i.v., 7T, mean±SEM, n=5): 23.7±1.68 | CNR increase at 30 min ([10]; PC3 tumors, 30 min post-injection, 0.1 mmol/kg i.v., n=5): over five-fold increase | signal/contrast enhancement ([10]; PC3 tumors): strong signal enhancement within first 10 minutes post-injection | contrast-to-noise ratio (CNR), range ([10]; PC3 tumors, 7T, n=5): 12~25 | contrast enhancement in other organs and normal tissues [11]: did not produce significant contrast enhancement | tumor T1, post-contrast [12]: 1.81 ± 0.07 s | change in relaxation rate (ΔR1) ([12]; n = 4): highest relaxation rate change in the PC3 tumors among all cases

TVRTSAD [ZD2]
colocalization with EDB-FN [13]: colocalize with the EDB-FN fibril network | reduction of PC3 tumor enhancement by competition ([10]; co-injection of excess free ZD2 peptide 0.5 mmol/kg with ZD2-Gd(HP-DO3A) 0.1 mmol/kg, PC3 tumors, n=3): significantly reduced signal enhancement and CNR; also recorded: blocked the binding of the targeted agent and reduced tumor enhancement in the PC3 tumors | binding in non-cancerous tissue [14]: non-binding | binding to low-grade tumor [15]: low binding | binding to high-grade human prostate tumor [16]: strong specific binding

CC(O)CN1CCN(CC(=O)[O-])CCN(CC(=O)[O-])CCN(CC(=O)[O-])CC1.[Gd+3] (centres unmarked) [ProHance, gadoteridol, reference compound]
signal/contrast enhancement ([3]; LNCaP tumors): modest contrast enhancement | contrast-to-noise ratio (CNR), range ([3]; LNCaP tumors, n=5): 7~10 | r1 relaxivity [4]: 3.17 mM⁻¹ s⁻¹ | tumor differentiation: CNR/enhancement in PC3 vs LNCaP tumors [10]: not significantly different | signal/contrast enhancement ([10]; PC3 tumors): modest contrast enhancement | contrast-to-noise ratio (CNR), range ([10]; PC3 tumors, 7T, n=5): 7~11 | contrast enhancement in other organs and normal tissues [11]: did not produce significant contrast enhancement

Cys-Arg-Glu-Lys-Ala [CREKA-Gd(HP-DO3A), reference compound]
signal/contrast enhancement ([3]; LNCaP tumors): significant contrast enhancement in the periphery | tumor differentiation: CNR/enhancement in PC3 vs LNCaP tumors [10]: no significant difference | signal/contrast enhancement ([10]; PC3 tumors): significant contrast enhancement in the periphery

From publication PMC6075728 (Bioconjugate chemistry, 2017)
